{"source": "ChEMBL document CHEMBL5653631", "about": "“A Potent and Selective ULK1 Inhibitor Suppresses Autophagy and Sensitizes Cancer Cells to Nutrient Stress” (iScience, 2018)", "key": {"[1]": {"target": "Protein-tyrosine kinase 6 (Homo sapiens) (UniProt Q13882)", "experiment": "Inhibition of human recombinant BRK at 40 nM in presence of ATP by radiometric assay relative to control", "outline": "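Part of a radiometric in vitro activity panel of 327 recombinant human kinases. Each kinase was tested in duplicate at one inhibitor concentration. Activity remaining was expressed as a percentage of the vehicle control, and percent inhibition was taken as 100 minus that value.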"}, "[2]": {"target": "Calcium/calmodulin-dependent protein kinase kinase 1 (Homo sapiens) (UniProt Q8N5S9)", "sequence (Q8N5S9 whole entry, looked up)": "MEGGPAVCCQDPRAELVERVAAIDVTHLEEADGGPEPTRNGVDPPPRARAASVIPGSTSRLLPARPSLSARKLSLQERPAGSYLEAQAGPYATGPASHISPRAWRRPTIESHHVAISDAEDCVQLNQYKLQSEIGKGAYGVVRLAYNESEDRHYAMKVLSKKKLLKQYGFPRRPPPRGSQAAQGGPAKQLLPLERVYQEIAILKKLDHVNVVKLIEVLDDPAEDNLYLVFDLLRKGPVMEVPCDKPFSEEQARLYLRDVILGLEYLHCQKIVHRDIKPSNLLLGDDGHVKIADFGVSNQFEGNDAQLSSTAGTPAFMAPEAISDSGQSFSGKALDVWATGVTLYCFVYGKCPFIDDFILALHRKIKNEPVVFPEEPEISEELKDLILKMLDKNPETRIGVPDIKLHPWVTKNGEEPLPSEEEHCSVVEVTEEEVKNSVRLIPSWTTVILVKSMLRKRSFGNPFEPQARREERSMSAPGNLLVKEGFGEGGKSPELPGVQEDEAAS", "experiment": "Inhibition of human recombinant CaMKK1 at 40 nM in presence of ATP by radiometric assay relative to control"}, "[3]": {"target": "LIM domain kinase 1 (Homo sapiens) (UniProt P53667)", "sequence (P53667 whole entry, looked up, the tested form may be a part)": "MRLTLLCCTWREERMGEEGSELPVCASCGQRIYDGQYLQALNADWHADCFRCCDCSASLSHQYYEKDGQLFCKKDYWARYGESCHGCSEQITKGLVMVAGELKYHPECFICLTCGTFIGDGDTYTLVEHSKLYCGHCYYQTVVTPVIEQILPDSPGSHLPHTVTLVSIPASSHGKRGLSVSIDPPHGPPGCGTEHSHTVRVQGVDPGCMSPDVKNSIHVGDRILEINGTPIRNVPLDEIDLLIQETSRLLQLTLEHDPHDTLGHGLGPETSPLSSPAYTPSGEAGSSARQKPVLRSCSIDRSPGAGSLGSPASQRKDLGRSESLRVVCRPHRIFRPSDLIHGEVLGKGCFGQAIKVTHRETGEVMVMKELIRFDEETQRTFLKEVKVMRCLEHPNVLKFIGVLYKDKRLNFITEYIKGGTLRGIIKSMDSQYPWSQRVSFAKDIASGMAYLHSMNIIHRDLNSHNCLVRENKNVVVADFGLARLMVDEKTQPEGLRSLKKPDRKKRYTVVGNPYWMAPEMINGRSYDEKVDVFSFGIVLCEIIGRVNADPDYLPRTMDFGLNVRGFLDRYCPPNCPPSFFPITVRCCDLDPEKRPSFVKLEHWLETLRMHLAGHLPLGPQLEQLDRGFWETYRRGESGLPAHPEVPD", "experiment": "Inhibition of human recombinant LIMK1 at 40 nM in presence of ATP by radiometric assay relative to control"}, "[4]": {"target": "Tyrosine-protein kinase Fyn (Homo sapiens) (UniProt P06241)", "experiment": "Inhibition of human recombinant FYN at 500 nM in presence of ATP by radiometric assay relative to control"}, "[5]": {"target": "T1, Beta-adrenergic receptor kinase 1 (Homo sapiens) (UniProt P25098)", "T1 sequence (whole entry)": "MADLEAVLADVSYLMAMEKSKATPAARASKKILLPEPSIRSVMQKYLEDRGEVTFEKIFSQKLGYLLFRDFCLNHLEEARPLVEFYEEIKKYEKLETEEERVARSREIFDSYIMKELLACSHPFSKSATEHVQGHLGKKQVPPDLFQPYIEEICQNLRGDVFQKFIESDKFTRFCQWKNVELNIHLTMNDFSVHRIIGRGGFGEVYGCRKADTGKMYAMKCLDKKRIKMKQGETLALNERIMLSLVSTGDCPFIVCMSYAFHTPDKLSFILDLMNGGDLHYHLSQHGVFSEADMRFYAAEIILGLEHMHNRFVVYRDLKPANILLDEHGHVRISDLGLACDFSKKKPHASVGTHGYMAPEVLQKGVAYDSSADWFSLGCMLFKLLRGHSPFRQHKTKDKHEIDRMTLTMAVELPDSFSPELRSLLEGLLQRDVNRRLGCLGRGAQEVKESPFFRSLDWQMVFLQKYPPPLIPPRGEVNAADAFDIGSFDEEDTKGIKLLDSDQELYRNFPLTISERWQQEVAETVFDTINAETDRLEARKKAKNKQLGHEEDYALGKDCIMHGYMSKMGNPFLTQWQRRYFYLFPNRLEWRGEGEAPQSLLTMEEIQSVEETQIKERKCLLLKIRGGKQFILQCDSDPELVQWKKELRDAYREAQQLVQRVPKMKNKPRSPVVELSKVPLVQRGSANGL", "experiment": "Inhibition of human recombinant BARK1 at 500 nM related to control ULK1"}, "[6]": {"target": "Cell division cycle 7-related protein kinase (Homo sapiens) (UniProt O00311)", "sequence (O00311 whole entry, looked up)": "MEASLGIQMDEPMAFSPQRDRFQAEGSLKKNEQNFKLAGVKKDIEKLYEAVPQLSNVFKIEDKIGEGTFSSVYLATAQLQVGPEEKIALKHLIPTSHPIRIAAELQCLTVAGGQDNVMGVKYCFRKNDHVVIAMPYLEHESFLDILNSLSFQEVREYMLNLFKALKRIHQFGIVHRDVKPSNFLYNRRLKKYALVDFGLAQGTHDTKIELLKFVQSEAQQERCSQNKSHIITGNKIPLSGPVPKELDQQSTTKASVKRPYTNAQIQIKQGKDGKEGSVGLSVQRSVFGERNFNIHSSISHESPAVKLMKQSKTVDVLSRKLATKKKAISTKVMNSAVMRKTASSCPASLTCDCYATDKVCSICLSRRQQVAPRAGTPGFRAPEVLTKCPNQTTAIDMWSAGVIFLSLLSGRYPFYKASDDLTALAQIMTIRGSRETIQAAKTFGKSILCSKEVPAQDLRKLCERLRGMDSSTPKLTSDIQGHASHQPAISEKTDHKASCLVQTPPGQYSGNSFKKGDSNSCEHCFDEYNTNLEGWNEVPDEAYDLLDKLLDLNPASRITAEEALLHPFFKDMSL", "experiment": "Inhibition of human recombinant CDC7 at 500 nM related to control ULK1"}, "[7]": {"target": "T2, Serine/threonine-protein kinase Sgk3 (Homo sapiens) (UniProt Q96BR1)", "T2 sequence (whole entry)": "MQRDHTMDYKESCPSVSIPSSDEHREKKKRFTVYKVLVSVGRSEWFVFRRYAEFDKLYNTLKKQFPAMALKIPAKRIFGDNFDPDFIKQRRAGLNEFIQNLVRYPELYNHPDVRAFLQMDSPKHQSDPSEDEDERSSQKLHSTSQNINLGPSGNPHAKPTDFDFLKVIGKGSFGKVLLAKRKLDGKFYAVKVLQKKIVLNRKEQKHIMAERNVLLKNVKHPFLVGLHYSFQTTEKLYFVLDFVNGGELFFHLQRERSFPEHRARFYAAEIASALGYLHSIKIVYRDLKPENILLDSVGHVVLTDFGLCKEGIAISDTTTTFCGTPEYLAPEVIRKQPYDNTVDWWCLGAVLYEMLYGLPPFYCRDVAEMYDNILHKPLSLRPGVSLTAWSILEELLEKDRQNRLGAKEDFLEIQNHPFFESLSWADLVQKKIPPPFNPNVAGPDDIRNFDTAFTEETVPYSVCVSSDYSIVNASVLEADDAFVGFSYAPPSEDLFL", "experiment": "Inhibition of human recombinant SGK3 at 500 nM related to control ULK1"}, "[8]": {"target": "MAP kinase-activated protein kinase 2 (Homo sapiens) (UniProt P49137)", "sequence (P49137 whole entry, looked up)": "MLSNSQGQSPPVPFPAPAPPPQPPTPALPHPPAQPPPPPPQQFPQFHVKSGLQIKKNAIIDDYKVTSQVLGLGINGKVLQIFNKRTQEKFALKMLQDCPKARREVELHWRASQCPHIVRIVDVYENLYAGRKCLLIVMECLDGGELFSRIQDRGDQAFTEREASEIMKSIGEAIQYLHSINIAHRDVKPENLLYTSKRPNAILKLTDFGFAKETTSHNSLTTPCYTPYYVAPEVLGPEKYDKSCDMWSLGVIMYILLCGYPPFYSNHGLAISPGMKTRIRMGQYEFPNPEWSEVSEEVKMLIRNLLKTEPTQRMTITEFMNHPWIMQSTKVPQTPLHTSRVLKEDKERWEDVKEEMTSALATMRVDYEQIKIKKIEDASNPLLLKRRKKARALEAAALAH", "experiment": "Inhibition of human recombinant MAPKAPK2 at 15 nM in presence of ATP by radiometric assay relative to control"}, "[9]": {"target": "Proto-oncogene tyrosine-protein kinase ROS (Homo sapiens) (UniProt P08922)", "sequence (P08922 whole entry)": "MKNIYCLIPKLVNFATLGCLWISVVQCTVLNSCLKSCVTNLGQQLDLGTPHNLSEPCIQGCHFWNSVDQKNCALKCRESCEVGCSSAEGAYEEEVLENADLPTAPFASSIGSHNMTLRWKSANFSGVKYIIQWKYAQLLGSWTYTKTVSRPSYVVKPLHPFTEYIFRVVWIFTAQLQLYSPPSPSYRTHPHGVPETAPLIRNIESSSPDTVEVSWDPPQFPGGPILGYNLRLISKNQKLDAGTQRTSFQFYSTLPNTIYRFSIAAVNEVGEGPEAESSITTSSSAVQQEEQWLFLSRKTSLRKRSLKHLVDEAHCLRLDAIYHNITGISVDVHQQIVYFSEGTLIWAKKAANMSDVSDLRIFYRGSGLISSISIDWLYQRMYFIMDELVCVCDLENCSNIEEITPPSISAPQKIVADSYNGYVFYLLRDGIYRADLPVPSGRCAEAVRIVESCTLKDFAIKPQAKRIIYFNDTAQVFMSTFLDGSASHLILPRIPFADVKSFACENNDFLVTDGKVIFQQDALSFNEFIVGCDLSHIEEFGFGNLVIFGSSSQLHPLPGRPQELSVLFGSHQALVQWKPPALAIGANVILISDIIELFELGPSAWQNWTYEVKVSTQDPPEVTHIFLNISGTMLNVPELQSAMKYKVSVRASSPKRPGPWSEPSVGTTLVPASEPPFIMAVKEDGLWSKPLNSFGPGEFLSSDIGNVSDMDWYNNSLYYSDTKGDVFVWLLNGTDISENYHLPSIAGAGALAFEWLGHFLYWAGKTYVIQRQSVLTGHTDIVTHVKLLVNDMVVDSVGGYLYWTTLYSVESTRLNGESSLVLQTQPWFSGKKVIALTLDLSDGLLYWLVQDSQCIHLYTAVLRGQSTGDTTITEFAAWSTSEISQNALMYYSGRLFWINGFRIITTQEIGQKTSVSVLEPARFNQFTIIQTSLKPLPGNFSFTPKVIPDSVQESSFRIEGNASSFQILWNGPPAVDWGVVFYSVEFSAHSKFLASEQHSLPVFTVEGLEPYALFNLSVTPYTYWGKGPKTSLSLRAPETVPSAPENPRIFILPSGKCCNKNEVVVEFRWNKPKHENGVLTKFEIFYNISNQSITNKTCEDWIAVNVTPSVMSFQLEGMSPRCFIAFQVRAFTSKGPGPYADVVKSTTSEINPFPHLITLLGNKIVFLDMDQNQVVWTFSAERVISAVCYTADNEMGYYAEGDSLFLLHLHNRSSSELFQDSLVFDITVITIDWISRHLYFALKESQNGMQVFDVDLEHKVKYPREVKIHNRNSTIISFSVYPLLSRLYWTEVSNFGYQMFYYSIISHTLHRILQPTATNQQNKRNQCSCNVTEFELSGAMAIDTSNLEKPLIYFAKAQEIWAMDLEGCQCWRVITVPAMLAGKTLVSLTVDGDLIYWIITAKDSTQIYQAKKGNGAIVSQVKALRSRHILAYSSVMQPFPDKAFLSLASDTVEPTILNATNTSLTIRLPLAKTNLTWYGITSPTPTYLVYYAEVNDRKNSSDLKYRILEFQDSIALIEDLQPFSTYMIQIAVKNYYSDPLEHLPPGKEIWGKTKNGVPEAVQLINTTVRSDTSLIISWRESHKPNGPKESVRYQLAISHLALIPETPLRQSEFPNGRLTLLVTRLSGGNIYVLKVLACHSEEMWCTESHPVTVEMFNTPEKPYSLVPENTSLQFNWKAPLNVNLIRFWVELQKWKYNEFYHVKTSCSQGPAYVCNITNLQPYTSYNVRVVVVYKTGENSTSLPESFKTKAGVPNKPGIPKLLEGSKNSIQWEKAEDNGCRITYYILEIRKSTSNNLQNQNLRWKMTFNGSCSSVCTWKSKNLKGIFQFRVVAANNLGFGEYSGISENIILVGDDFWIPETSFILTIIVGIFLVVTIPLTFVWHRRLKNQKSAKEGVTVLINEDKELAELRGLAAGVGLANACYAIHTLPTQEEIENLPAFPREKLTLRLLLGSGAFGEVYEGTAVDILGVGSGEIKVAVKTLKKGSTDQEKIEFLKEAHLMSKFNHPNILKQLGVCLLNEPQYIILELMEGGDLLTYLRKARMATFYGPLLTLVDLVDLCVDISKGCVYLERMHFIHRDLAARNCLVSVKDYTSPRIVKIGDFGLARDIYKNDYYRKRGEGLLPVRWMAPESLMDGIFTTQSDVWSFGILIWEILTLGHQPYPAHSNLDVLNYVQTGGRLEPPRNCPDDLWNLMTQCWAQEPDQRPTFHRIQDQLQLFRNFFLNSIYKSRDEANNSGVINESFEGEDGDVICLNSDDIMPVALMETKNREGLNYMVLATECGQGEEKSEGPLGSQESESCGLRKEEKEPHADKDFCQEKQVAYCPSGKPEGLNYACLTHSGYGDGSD", "experiment": "Inhibition of human recombinant ROS at 15 nM related to control ULK1"}, "[10]": {"target": "T3, Mitogen-activated protein kinase kinase kinase 7 (Homo sapiens) (UniProt O43318)", "T3 sequence (whole entry)": "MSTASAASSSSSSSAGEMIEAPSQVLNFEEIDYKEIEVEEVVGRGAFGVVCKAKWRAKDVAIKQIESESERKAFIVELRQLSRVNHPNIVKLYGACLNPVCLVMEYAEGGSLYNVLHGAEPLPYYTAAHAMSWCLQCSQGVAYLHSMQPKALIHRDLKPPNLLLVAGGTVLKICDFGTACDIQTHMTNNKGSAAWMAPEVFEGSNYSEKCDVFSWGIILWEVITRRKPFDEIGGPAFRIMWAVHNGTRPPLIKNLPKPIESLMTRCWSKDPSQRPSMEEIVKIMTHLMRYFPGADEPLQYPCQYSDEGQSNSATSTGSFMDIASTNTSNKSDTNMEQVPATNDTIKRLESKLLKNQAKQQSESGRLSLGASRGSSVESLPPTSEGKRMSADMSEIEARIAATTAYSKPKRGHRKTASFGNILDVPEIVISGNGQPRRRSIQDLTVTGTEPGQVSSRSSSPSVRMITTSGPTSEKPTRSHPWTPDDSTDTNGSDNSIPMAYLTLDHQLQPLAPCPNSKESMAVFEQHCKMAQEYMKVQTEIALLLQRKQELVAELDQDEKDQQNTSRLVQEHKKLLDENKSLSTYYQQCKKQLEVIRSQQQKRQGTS", "experiment": "Inhibition of human recombinant TAK1 at 15 nM related to control ULK1"}, "[11]": {"target": "Serine/threonine-protein kinase 32C (Homo sapiens) (UniProt Q86UX6)", "sequence (Q86UX6 whole entry)": "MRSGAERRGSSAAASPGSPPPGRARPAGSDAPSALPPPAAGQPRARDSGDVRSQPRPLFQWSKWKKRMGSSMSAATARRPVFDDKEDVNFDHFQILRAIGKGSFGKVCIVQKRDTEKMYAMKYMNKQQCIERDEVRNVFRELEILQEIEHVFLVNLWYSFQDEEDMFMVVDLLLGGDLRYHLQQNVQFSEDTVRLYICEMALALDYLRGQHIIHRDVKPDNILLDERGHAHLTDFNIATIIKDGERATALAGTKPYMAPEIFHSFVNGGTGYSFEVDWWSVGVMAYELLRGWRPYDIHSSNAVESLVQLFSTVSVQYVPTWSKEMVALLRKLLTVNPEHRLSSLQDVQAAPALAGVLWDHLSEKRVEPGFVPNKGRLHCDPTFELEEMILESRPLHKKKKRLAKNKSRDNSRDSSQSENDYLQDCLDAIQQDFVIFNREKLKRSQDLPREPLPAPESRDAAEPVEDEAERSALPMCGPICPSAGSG", "experiment": "Inhibition of human recombinant YANK3 at 15 nM related to control ULK1"}}, "data": [{"smiles": "O=C(N[C@@H](C1CC1)C(F)(F)F)c1cc(-c2cnn3cc(-c4ccc(F)cc4)cnc23)cs1", "values": [{"measurement": "inhibition", "setting": "[1]", "result": 0, "unit": "%"}, {"measurement": "inhibition", "setting": "[2]", "result": 0, "unit": "%"}, {"measurement": "inhibition", "setting": "[3]", "result": 15, "unit": "%"}]}, {"smiles": "CNC(=O)c1ccccc1Oc1nc(Nc2cc(OC)c(OC)c(OC)c2)ncc1Br", "values": [{"measurement": "inhibition", "setting": "[4]", "result": 19, "unit": "%"}, {"measurement": "fold change (FC)", "setting": "[5]", "result": 0.11}, {"measurement": "fold change (FC)", "setting": "[6]", "result": 0}, {"measurement": "fold change (FC)", "setting": "[7]", "result": 0.01}]}, {"smiles": "CC(C)[C@H](NC(=O)c1cc(-c2cnn3cc(-c4ccc(OCCN5CCCCC5)cc4)cnc23)cs1)C(F)(F)F", "values": [{"measurement": "inhibition", "setting": "[8]", "result": 0, "unit": "%"}, {"measurement": "fold change (FC)", "setting": "[9]", "result": 0}, {"measurement": "fold change (FC)", "setting": "[10]", "result": 0.01}, {"measurement": "fold change (FC)", "setting": "[11]", "result": 0.03}]}]}
